Where a name gives a salt, the structure may show the parent alone.
Legend:
[1] = system: PLC/PRF/5 hepatocellular carcinoma cells; experiment: MTT cytotoxicity assay; format: cell-based, Human
How it was run: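 PLC/PRF/5 cells grown in DMEM with 10% FBS and penicillin/streptomycin at 37°C, 5% CO2. Seeded at 7×10^3 cells/well in triplicate and left 24 h. Treated 24 h or 48 h with test compound (DMSO stock diluted in DMEM) or nanoparticle formulations (DMEM-suspended, sonicated 10 min). MTT added for 3 h, formazan dissolved in isopropanol, A570 read. Untreated cells set at 100%. IC50 from curve fitting.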

Swiss albino mice = experiment: In vivo biodistribution study; details: 5 mg/kg intravenously

In the case of CNC(=O)c1cc(Oc2ccc(NC(=O)Nc3ccc(Cl)c(C(F)(F)F)c3)cc2)ccn1 [SRFT, Sorafenib tosylate], the IC50 ([1]; Homo sapiens, PLC-PRF-5) is reported as 6 to 8 µM, the “cytotoxicity” value ([1]; PLC/PRF/5, 4–12 µM, 24 h and 48 h) is reported as “concentration-dependent cytotoxicity” and the “sorafenib distribution liver vs kidneys, first hour” value (Swiss albino mice; 1 h) is reported as “accumulated in the kidneys was higher compared to liver”. The “sorafenib distribution liver vs kidneys at 48 h” value (Swiss albino mice; 48 h) was “in kidneys at 48 h was higher than in the liver”.
